In ChEMBL document CHEMBL4732146, “Nitric oxide-donating and reactive oxygen species-responsive prochelators based on 8-hydroxyquinoline as anticancer agents” (Eur J Med Chem, 2021):
Activity calls are given as the source filed them. The calls are words filed in the database; no cut-off is given here.

Tests used:
SW1990 [1] = assay: Cytotoxicity against human SW1990 cells assessed as reduction in cell viability measured after 48 hrs in presence of CuCl2 by MTT assay; format: functional, cell-based; conditions: SW1990, 48 h
Summary of the method: (§1)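 Cells seeded 6 × 10⁴ per well, cultured 24 h at 37 °C under 5% CO₂, then exposed to compound for 48 h, with or without 50 µM CuCl₂ or FeCl₃ co-incubation. MTT added for 4 h at 37 °C, formazan dissolved in DMSO, A490 read. IC50 reported as mean (SD), n = 3.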

SW1990 [2] = assay: Cytotoxicity against human SW1990 cells assessed as reduction in cell viability measured after 48 hrs in presence of FeCl3 by MTT assay; format: functional, cell-based; conditions: SW1990, 48 h; summary of the method: as §1
HepG2 [3] = assay: Cytotoxicity against human HepG2 cells assessed as reduction in cell viability measured after 48 hrs by MTT assay; format: functional, cell-based; conditions: HepG2, 48 h; summary of the method: as §1
SW1990 [4] = assay: Cytotoxicity against human SW1990 cells assessed as reduction in cell viability measured after 48 hrs by MTT assay; format: functional, cell-based; conditions: SW1990, 48 h; summary of the method: as §1
PC-3 [5] = assay: Cytotoxicity against human PC-3 cells assessed as reduction in cell viability measured after 48 hrs in presence of FeCl3 by MTT assay; format: functional, cell-based; conditions: PC-3, 48 h; summary of the method: as §1
PC-3 [6] = assay: Cytotoxicity against human PC-3 cells assessed as reduction in cell viability measured after 48 hrs by MTT assay; format: functional, cell-based; conditions: PC-3, 48 h; summary of the method: as §1
[7] = Metal chelating activity assessed as compound-Fe3+ complex formation measured after 40 mins by calcein dye based fluorescence assay; conditions: dose 10-50 µM
Summary of the method: (§2)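 Calcein (10 µM) in 50 mM HEPES was quenched by 10 µM CuCl₂ (or FeCl₃ for the Fe³⁺ arm). Chelator was added from DMSO stock to a final 10 or 50 µM and incubated 40 min at room temperature. Recovery rate was calculated from fluorescence (λex 485 / λem 520 nm); n = 3.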

A549 [8] = assay: Cytotoxicity against human A549 cells assessed as reduction in cell viability measured after 48 hrs by MTT assay; format: functional, cell-based; conditions: A549, 48 h
PANC-1 [9] = assay: Cytotoxicity against human PANC-1 cells assessed as reduction in cell viability measured after 48 hrs in presence of CuCl2 by MTT assay; format: functional, cell-based; conditions: PANC-1, 48 h; summary of the method: as §1
A549 [10] = assay: Cytotoxicity against human A549 cells assessed as reduction in cell viability measured after 48 hrs in presence of FeCl3 by MTT assay; format: functional, cell-based; conditions: A549, 48 h
SW1990 [11] = assay: Antitumor activity against human SW1990 cells xenografted in Balb/c nude mouse assessed as tumor size at 20 mg/kg, iv administered every 3 days measured after 21 days (reference value: 1.23 +/- 0.25 cm3); format: functional; conditions: time 21 day
Summary of the method: (§3)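 Male BALB/c nude mice, 3–5 weeks old, given 1 × 10⁷ SW1990 cells subcutaneously; when tumors reached about 65 mm³, randomised to groups of eight. Saline vehicle control, dosing intravenously every three days. Tumor size monitored every two days for three weeks; tumors dissected at sacrifice on day 21, volume = d² × D/2 (d smallest, D largest diameter). Mean ± SD.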

HeLa [12] = assay: Cytotoxicity against human HeLa cells assessed as reduction in cell viability measured after 48 hrs by MTT assay; format: functional, cell-based
HCT-116 [13] = assay: Cytotoxicity against human HCT-116 cells assessed as reduction in cell viability measured after 48 hrs by MTT assay; format: functional, cell-based; conditions: HCT-116, 48 h; summary of the method: as §1
[14] = Cytotoxicity against human H6C7 cells assessed as reduction in cell viability measured after 48 hrs by MTT assay; format: cell-based; conditions: H6C7, 48 h; summary of the method: as §1
[15] = Metal chelating activity assessed as compound-Cu2+ complex formation measured after 40 mins by calcein dye based fluorescence assay; conditions: dose 10-50 µM; summary of the method: as §2
PANC-1 [16] = assay: Cytotoxicity against human PANC-1 cells assessed as reduction in cell viability at 20 uM measured after 48 hrs by MTT assay relative to control; format: functional
Summary of the method: (§4)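 MTT assay with 48 h compound exposure at 10 or 20 µM. Cells seeded 6 × 10⁴ per well and grown 24 h beforehand. MTT 4 h, DMSO solubilisation, A490 read. Percent cell death given as mean ± SD, n = 3.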

HeLa [17] = assay: Cytotoxicity against human HeLa cells assessed as reduction in cell viability measured after 48 hrs in presence of FeCl3 by MTT assay; format: functional, cell-based
MCF7 [18] = assay: Cytotoxicity against human MCF7 cells assessed as reduction in cell viability measured after 48 hrs by MTT assay; format: functional, cell-based; conditions: MCF7, 48 h; summary of the method: as §1
PANC-1 [19] = assay: Cytotoxicity against human PANC-1 cells assessed as reduction in cell viability measured after 48 hrs by MTT assay; format: functional, cell-based; conditions: PANC-1, 48 h; summary of the method: as §1
HeLa [20] = assay: Cytotoxicity against human HeLa cells assessed as reduction in cell viability measured after 48 hrs in presence of CuCl2 by MTT assay; format: functional, cell-based
SW1990 [21] = assay: Induction of apoptosis in human SW1990 cells at 12 uM measured after 24 hrs by Annexin V-FITC/propidium iodide staining based flow cytometry; format: functional, cell-based
Summary of the method: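 SW1990 cells seeded 5 × 10⁵ per well and grown 24 h, then treated 24 h at 8 or 12 µM. Optional 1 h pretreatment with 20 mM NAC or 50 µM carboxyl-PTIO before 12 µM treatment. Cells stained with annexin V-FITC 15 min and PI 5 min at room temperature in the dark, then analysed by flow cytometry. Mean ± SD, n = 3.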

HepG2 [22] = assay: Cytotoxicity against human HepG2 cells assessed as reduction in cell viability measured after 48 hrs in presence of FeCl3 by MTT assay; format: functional, cell-based; conditions: HepG2, 48 h; summary of the method: as §1
HCT-116 [23] = assay: Cytotoxicity against human HCT-116 cells assessed as reduction in cell viability measured after 48 hrs in presence of CuCl2 by MTT assay; format: functional, cell-based; conditions: HCT-116, 48 h; summary of the method: as §1
HepG2 [24] = assay: Cytotoxicity against human HepG2 cells assessed as reduction in cell viability measured after 48 hrs in presence of CuCl2 by MTT assay; format: functional, cell-based; conditions: HepG2, 48 h; summary of the method: as §1
SW1990 [25] = assay: Antitumor activity against human SW1990 cells xenografted in Balb/c nude mouse assessed as tumor growth inhibition at 20 mg/kg, iv administered every 3 days measured after 21 days relative to control; format: functional; conditions: 504 h, time 21 day, read-out: TGI; summary of the method: as §3
PC-3 [26] = assay: Cytotoxicity against human PC-3 cells assessed as reduction in cell viability measured after 48 hrs in presence of CuCl2 by MTT assay; format: functional, cell-based; conditions: PC-3, 48 h; summary of the method: as §1
HCT-116 [27] = assay: Cytotoxicity against human HCT-116 cells assessed as reduction in cell viability measured after 48 hrs in presence of FeCl3 by MTT assay; format: functional, cell-based; conditions: HCT-116, 48 h; summary of the method: as §1
MCF7 [28] = assay: Cytotoxicity against human MCF7 cells assessed as reduction in cell viability measured after 48 hrs in presence of CuCl2 by MTT assay; format: functional, cell-based; conditions: MCF7, 48 h; summary of the method: as §1
[29] = Cytotoxicity against human RWPE2 cells assessed as reduction in cell viability measured after 48 hrs by MTT assay; format: cell-based; conditions: RWPE2, 48 h; summary of the method: as §1
PANC-1 [30] = assay: Cytotoxicity against human PANC-1 cells assessed as reduction in cell viability measured after 48 hrs in presence of FeCl3 by MTT assay; format: functional, cell-based; conditions: PANC-1, 48 h; summary of the method: as §1
A549 [31] = assay: Cytotoxicity against human A549 cells assessed as reduction in cell viability measured after 48 hrs in presence of CuCl2 by MTT assay; format: functional, cell-based; conditions: A549, 48 h
MCF7 [32] = assay: Cytotoxicity against human MCF7 cells assessed as reduction in cell viability measured after 48 hrs in presence of FeCl3 by MTT assay; format: functional, cell-based; conditions: MCF7, 48 h; summary of the method: as §1
[33] = Drug metabolism in human SW1990 cells assessed as nitric oxide release at 10 uM measured after 8 hrs by Griess assay; format: ADME, cell-based; conditions: sw1990, 8 h
Summary of the method: (§5)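 Cells exposed 8 h to 10 µM compound. Nitrite measured by Griess reagent kit at 540 nm against a NaNO₂ calibration curve. Mean ± SD, n = 3.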

[34] = Drug metabolism in human PANC-1 cells assessed as nitric oxide release at 10 uM measured after 8 hrs by Griess assay; format: ADME, cell-based; conditions: panc-1, 8 h; summary of the method: as §5
HeLa [35] = assay: Cytotoxicity against human HeLa cells assessed as reduction in cell viability at 10 to 20 uM measured after 48 hrs by MTT assay; format: functional, cell-based; conditions: dose 10-20 µM
MCF7 [36] = assay: Cytotoxicity against human MCF7 cells assessed as reduction in cell viability at 10 to 20 uM measured after 48 hrs by MTT assay; format: functional, cell-based; conditions: dose 10-20 µM; summary of the method: as §4
PANC-1 [37] = assay: Cytotoxicity against human PANC-1 cells assessed as reduction in cell viability at 10 uM measured after 48 hrs by MTT assay; format: functional, cell-based; summary of the method: as §4
HepG2 [38] = assay: Cytotoxicity against human HepG2 cells assessed as reduction in cell viability at 10 to 20 uM measured after 48 hrs by MTT assay; format: functional, cell-based; conditions: dose 10-20 µM; summary of the method: as §4
A549 [39] = assay: Cytotoxicity against human A549 cells assessed as reduction in cell viability at 10 to 20 uM measured after 48 hrs by MTT assay; format: functional, cell-based; conditions: dose 10-20 µM

Oc1cccc2cccnc12 [OXYQUINOLINE]
IC50 (SW1990 [1]): 10.2 µM | IC50 (SW1990 [2]): > 50 µM | IC50 (HepG2 [3]): > 50 µM | IC50 (SW1990 [4]): 32.1 µM | IC50 (PC-3 [5]): > 50 µM | IC50 (PC-3 [6]): 32 µM | Activity [7]: Dose-dependent effect | IC50 (A549 [8]): 31.2 µM | IC50 (PANC-1 [9]): 7.43 µM | IC50 (A549 [10]): 32.6 µM | Activity (SW1990 [11]): 0.68 cm3 | IC50 (HeLa [12]): > 50 µM | IC50 (HCT-116 [13]): 21.1 µM | IC50 [14]: 20.1 µM | Activity [15]: Dose-dependent effect | Activity (PANC-1 [16]): 48% | IC50 (HeLa [17]): > 50 µM | IC50 (MCF7 [18]): > 50 µM | IC50 (PANC-1 [19]): 24.5 µM | IC50 (HeLa [20]): 35.6 µM | Activity (SW1990 [21]): Active | IC50 (HepG2 [22]): > 50 µM | IC50 (HCT-116 [23]): 7.25 µM | IC50 (HepG2 [24]): 32.1 µM | inhibition in vivo at 20 mg/kg (SW1990 [25]): 44.7% | IC50 (PC-3 [26]): 14.4 µM | IC50 (HCT-116 [27]): 26.3 µM | IC50 (MCF7 [28]): 21.1 µM | IC50 [29]: 25.6 µM | IC50 (PANC-1 [30]): 30.4 µM | IC50 (A549 [31]): 6.58 µM | IC50 (MCF7 [32]): > 50 µM

O=C(c1ccc2cccc(O)c2n1)N1CCC(Oc2no[n+]([O-])c2S(=O)(=O)c2ccccc2)CC1
IC50 (SW1990 [1]): 0.79 µM | IC50 (SW1990 [2]): 10.6 µM | IC50 (HepG2 [3]): 14.6 µM | IC50 (SW1990 [4]): 6.59 µM | IC50 (PC-3 [5]): 14.6 µM | IC50 (PC-3 [6]): 10.4 µM | Activity [7]: Dose-dependent effect | IC50 (A549 [8]): 7.8 µM | IC50 (PANC-1 [9]): 1.32 µM | Drug metabolism [33]: Metabolite_Detected | IC50 (A549 [10]): 12.4 µM | IC50 (HeLa [12]): 33.9 µM | Drug metabolism [34]: Metabolite_Detected | IC50 (HCT-116 [13]): 11.2 µM | IC50 [14]: 13.2 µM | Activity (HeLa [35]): Active | Activity [15]: Dose-dependent effect | Activity (PANC-1 [16]): 82.3% | Activity (MCF7 [36]): Active | IC50 (HeLa [17]): 37.9 µM | IC50 (MCF7 [18]): 15.4 µM | IC50 (PANC-1 [19]): 9.05 µM | IC50 (HeLa [20]): 9.77 µM | IC50 (HepG2 [22]): 19.9 µM | IC50 (HCT-116 [23]): 3.29 µM | IC50 (HepG2 [24]): 4.05 µM | Activity (PANC-1 [37]): Active | Activity (HepG2 [38]): Active | IC50 (PC-3 [26]): 5.02 µM | IC50 (HCT-116 [27]): 17.2 µM | Activity (A549 [39]): Active | IC50 (MCF7 [28]): 3.07 µM | IC50 [29]: 7.04 µM | IC50 (PANC-1 [30]): 14.8 µM | IC50 (A549 [31]): 2.16 µM | IC50 (MCF7 [32]): 17 µM
